Assay outcomes as filed in PubChem BioAssay.
Most compounds without a hit are left out; they make up all but 1.9% or so of the library.
Autophagy HCS: alters autophagy in cells | 0.98% of 190,000 active | AID 463193 | calls only at 10 µM (by protocol) | MEF GFP-LC3 puncta imaging; test concentration mostly 10 µM;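 active = percentage of spot-positive cells more than 3 SD above its plate mean, without a fluorescence outlier flag or 80% toxicity; inconclusive = no clear call, values can overlap the other calls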
Insulin prom up: MIN6 insulin promoter up-regulation; 0.3% of 190,000 active; AID 1625; MIN6 insulin promoter-GFP reporter, high-content imaging; active compounds read high; z-score at 5 µM;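 active = z-score above 3 at 5 µM with at least 500 cells counted in the well; inconclusive = wells under 500 cells, flagged as cytotoxic or low count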
Tb hexokinase: T. brucei hexokinase 1 inhibition; inhibition, % at 10 µM; recombinant TbHK1, G6PDH-coupled NADH A340; 0.11% of 220,000 active; AID 1430;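 active = inhibition of 50% or more in the single-dose primary screen; inactive = inhibition below 50%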
MT stabilize HCS: microtubule stabilizers in HeLa cells | HeLa tubulin immunostaining HCS, 24 h; share of cells brighter than vehicle mean+2SD | % tubulin-high responders, % at 10 µM | 0.83% of 200,000 active | AID 2205;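 active = plate Z-score above 3 for both tubulin-high and condensed-nucleus cell shares, with cell loss under 80%, at 10 µM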;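 note: anti alpha tubulin signal scored within the nucleus-defined area of each cell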
b-catenin transl: alters nuclear translocation of beta-catenin in HeLa cells | immunofluorescence imaging | nuclear translocation activity, % at 5 µM | 0.3% of 190,000 active | AID 1665;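 active = nuclear translocation activity above 50% at 5 µM, with a well cell count of 50 or more; inconclusive = wells under 50 cells across six images, flagged as toxic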;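 note: per-cell ratio of nuclear to cytoplasmic median beta-catenin stain intensity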
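Test system: human HeLa cells, endogenous beta-catenin. Times: 24 h compound exposure, 37°C. Measured by: beta-catenin immunofluorescence imaging with DAPI.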
Of the large screens only hits and unclear results are named; the others gave an inactive call.

Cc1c(C(=O)N/N=C/c2ccc(Cl)cc2)[nH]c2ccc(Cl)cc12	b-catenin transl 119
CCCCN=CC1=C(O)CC(c2ccccc2)CC1=O (configuration not stated)	none
CCN(CC)c1nc2ccccc2nc1C(C#N)C(=O)NCCCOC (configuration not stated)	none
O=C(NCc1cccnc1)c1cccs1	none
COc1cc2c(cc1OC)C1=CC(=O)C(=O)N1C(C)(C)C2	Autophagy HCS active (no result: Insulin prom up)
O=C1C2C3c4ccccc4C(c4ccccc43)C2C(=O)N1c1ccncc1 (configuration not stated)	Autophagy HCS active
Cc1cccnc1NC(=O)c1csnn1	none (no result: Autophagy HCS, MT stabilize HCS)
CCOC(=O)C(C(=O)OCC)c1cc(Br)c2noc3c2c1C(=O)c1ccccc1-3	Autophagy HCS active
CCCCCCCC(=O)Nc1ccc(C(=O)N/N=C/c2cccc([N+](=O)[O-])c2)cc1	Autophagy HCS active
COc1ccc(C2C(C(=O)c3ccccc3)=C(C)Nc3nc4ccccc4n32)c(OC)c1 (configuration not stated)	Insulin prom up 3.79
CC(CCCCC(=O)Nc1ccc(C(F)(F)F)cc1)NCCc1cnc[nH]1 (configuration not stated)	none (no result: Autophagy HCS, Tb hexokinase, MT stabilize HCS)
O=C1N=C(N2CCCC2)S/C1=C\c1ccccc1	none (no result: Insulin prom up)
COc1cc2c(cc1OC)CN(C(=O)c1ccc3nc[nH]c3c1)CC2	MT stabilize HCS 17.9, b-catenin transl 82.3
O=C(CNc1ccccc1)N/N=C/c1c[nH]c2ccccc12	MT stabilize HCS 16
CN(C)CCCN(Cc1ccccc1)C(=S)Nc1cccc(C(F)(F)F)c1	none
CN(C)CCCNC(=O)c1cc2c3ccccc3n(C)c2s1	Autophagy HCS active
COC(=O)c1ccc2c(c1)C(C)(C)C(/C=C/c1ccccc1O)=[N+]2C	Insulin prom up inconclusive, MT stabilize HCS 53
COc1cc(/C=N/OCC(=O)Nc2ccc(OC(F)F)cc2)ccc1OCc1ccccc1	MT stabilize HCS 17.2
CN(C)C1=NC(=O)/C(=C\c2ccccc2)S1	Autophagy HCS active
Cc1c(C(c2ccc([N+](=O)[O-])cc2)c2c(C)n(C)n(-c3ccccc3)c2=O)c(=O)n(-c2ccccc2)n1C	Insulin prom up 4.1
COc1ccccc1NC(=O)COC(=O)/C=C/c1ccc2c(c1)OCO2	none (no result: Insulin prom up)
O=C(CN1C(=O)c2ccc([N+](=O)[O-])cc2C1=O)Nc1nccs1	none
O=C(O)c1nnn(-c2cccc(C(F)(F)F)c2)c1-c1ccccc1	none (no result: Autophagy HCS, MT stabilize HCS)
Cc1nn(C(C)C)c(C)c1CN1CCCC(CCC(=O)NCc2ccccc2F)C1 (configuration not stated)	none
O=c1c2c3c(sc2nc2n1CCC2)CCC3	none
COc1cc(/C=C(/NC(C)=O)C(=O)O)cc(Cl)c1OCc1ccc(Br)cc1	none (no result: Autophagy HCS, MT stabilize HCS)
COc1ccc(/C=N/NC(=O)c2ccn[nH]2)cc1COc1ccc([N+](=O)[O-])c(C)c1	none (no result: Autophagy HCS, MT stabilize HCS)
NC(=O)COC(=O)CC12CC3CC(CC(Br)(C3)C1)C2	none
Cc1[nH]c2c([N+](=O)[O-])cccc2c1C	none (no result: Autophagy HCS, MT stabilize HCS)
COCCN(Cc1cc2cc(C)cc(C)c2nc1Cl)C(=O)Nc1ccccc1	MT stabilize HCS 34
Cc1cc(C)nc(N2CCC(C(=O)NNC(=O)c3ccc(Cl)cc3)CC2)n1	none (no result: Autophagy HCS, MT stabilize HCS)
COc1ccc2nc(/C(C#N)=C\c3ccc(Oc4ccc([N+](=O)[O-])cn4)cc3)[nH]c2c1	Autophagy HCS active
COc1ccc(/C=N/NC(=O)c2ccccc2O)cc1Cn1cc([N+](=O)[O-])cn1	none (no result: Autophagy HCS, MT stabilize HCS)
CCCCC(=NCCc1c(C)[nH]c2ccccc12)C1=C(O)CC(c2ccccc2)CC1=O (configuration not stated)	b-catenin transl 50
O=C(CO/N=C/c1ccc(OC(F)F)cc1)NC1CCCC1	none
NC(=S)c1cc2cc(Cl)ccc2oc1=O	none (no result: Autophagy HCS, Insulin prom up, MT stabilize HCS)
Cc1c(F)cccc1NS(=O)(=O)c1ccc2c(c1)NC(=O)CO2	none
CSC1=NC(C(Cl)(Cl)Cl)N=C(c2ccccc2)N1 (configuration not stated)	MT stabilize HCS 15, b-catenin transl 75
Cc1ccc(S(=O)(=O)Nc2cccc3cccnc23)cc1	Autophagy HCS active (no result: b-catenin transl)
COc1ccc(/C=N/NC(=O)CCn2cnc(-c3ccccc3)c2-c2ccccc2)cc1OC	MT stabilize HCS 22
